The term inhibition denotes the drop in the measured response relative to a control, in per cent. As usually defined, the pEC50 is −log10 of the EC50, conventionally taken in molar units.

pEC50: −log10 of the molar value. Bounds are passed on as bounds.

Experimental findings from ChEMBL document CHEMBL3994574, “Novel hamamelitannin analogues for the treatment of biofilm related MRSA infections-A scaffold hopping approach” (Eur J Med Chem, 2017) are described below.

Series [1] deals with Staphylococcus aureus subsp. aureus Mu50. The series is described as follows: Inhibition of quorum sensing system in methicillin-resistant Staphylococcus aureus Mu50 assessed as potentiation of vancomycin-mediated reduction in CFU/biofilm at 100 uM preincubated for 20 hrs followed by vancomycin addition measured after 24 hrs (reference value: 30 +/- 14%).
The nature of series [2]: Inhibition of quorum sensing system in methicillin-resistant Staphylococcus aureus Mu50 assessed as potentiation of vancomycin-mediated reduction in CFU/biofilm preincubated for 20 hrs followed by vancomycin addition measured after 24 hrs. Also noted: species or system Staphylococcus aureus subsp. aureus Mu50.
In series [3] the test system is Staphylococcus aureus. Kind of series: Growth inhibition of methicillin-resistant Staphylococcus aureus Mu50 after 20 hrs by broth microdilution method. In outline: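 MRSA Mu50 grown in Mueller-Hinton broth at 37 °C, aerobic. MIC found in triplicate in flat-bottom 96-well plates, using a procedure from earlier work. Highest concentration tested was […].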
In general terms: In broth dilution the organism is exposed to a series of concentrations in liquid medium.

Series [4] concerns Staphylococcus aureus subsp. aureus Mu50. Kind of series: Inhibition of quorum sensing system in methicillin-resistant Staphylococcus aureus Mu50 assessed as potentiation of vancomycin-mediated reduction in CFU/biofilm at 100 uM after 24 hrs (reference value: 30 +/- 14%).
Series [5] is described as follows: Inhibition of quorum sensing system in methicillin-resistant Staphylococcus aureus Mu50 assessed as potentiation of vancomycin-mediated reduction in CFU/biofilm after 24 hrs. Details: species or system Staphylococcus aureus subsp. aureus Mu50.

In the case of `O=C(OC[C@H]1OC(O)[C@@](O)(COC(=O)c2cc(O)c(O)c(O)c2)[C@@H]1O)c1cc(O)c(O)c(O)c1` (stereo not given in full) [HAMAMELITANNIN], the inhibition in series [1] and in series [4] was 57% throughout. Further, the values for the pEC50 in series [2] and in series [5] were 3.84 and 3.78, respectively. Besides, the MIC in series [3] is over 500 µM.
For `O=C(NC[C@H]1CN(C(=O)c2ccccc2Cl)CCO1)c1ccccc1`, the inhibition is -7% in series [1] and 41% in series [4]. For the same compound, the MIC in series [3] is over 500 µM.
Taken in the same sequence, the figures for `O=C(NC[C@]1(O)CO[C@H](CNC(=O)c2ccccc2Cl)C1)c1ccccc1` were 21%, 65% and over 500 µM.
As to `O=C(NC[C@H]1CN(C(=O)c2ccccc2)CCO1)c1ccccc1Cl`, the inhibition in series [1] was -6%; in series [4], 51%. Besides, in series [3], the MIC is over 500 µM.
In the case of `O=C(NC[C@@H]1CO[C@H](CNC(=O)c2ccccc2Cl)CO1)c1ccccc1`, the results for the inhibition in series [1] and in series [4] were 95% and 91%, respectively. Moreover, the negative logarithm of the EC50 (pEC50) in series [2] was 5.25; in series [5] it was 4.88. Further, the MIC in series [3] is over 500 µM.
Turning to `O=C(NC[C@]1(O)CO[C@H](CNC(=O)c2ccccc2Cl)[C@H]1O)c1ccccc1`, the inhibition in series [1] turned out to be 88%; in series [4], 92%. In addition, the results for the negative logarithm of the EC50 (pEC50) in series [2] and in series [5] were 6.41 and 5.10, respectively. Further, the MIC in series [3] is over 500 µM.
In the case of `O=C(NC[C@@H]1CN[C@H](CNC(=O)c2ccccc2Cl)C1)c1ccccc1`, the inhibition in series [1] was 62%; in series [4] it was 47%. Besides, the MIC in series [3] is over 500 µM.
Taken in the same sequence, the figures for `O=C(NC[C@@H]1C[C@H](CNC(=O)c2ccccc2Cl)CN1)c1ccccc1` were 54%, 50% and over 500 µM.
As to `O=C(NC[C@@H]1O[C@H](CNC(=O)c2ccccc2Cl)[C@@H](O)[C@H]1O)c1ccccc1`, the inhibition in series [1] was found to be 93%; in series [4], 95%. Also, the negative logarithm of the EC50 (pEC50) in series [2] is 5.59; in series [5], 5.43. The compound further showed an MIC in series [3] of over 500 µM.
